Assay results: ChEMBL document CHEMBL1131015, “Homonojirimycin isomers and N-alkylated homonojirimycins: structural and conformational basis of inhibition of glycosidases” (J Med Chem, 1998)

Experiments:
[1] = Inhibitory activity measured against beta-galactosidase of bovine liver by colorimetric assay using the D-glucose oxidase-peroxidase method; design: species or system Bos taurus; conditions: in the assay text read “p-nitrophenyl glycoside method” for “D-glucose oxidase-peroxidase method”
How it was run: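 Activity was measured with the appropriate p-nitrophenyl glycoside as substrate at each enzyme's optimum pH. The reaction was stopped with 400 mM Na2CO3, and released p-nitrophenol was read spectrophotometrically at 400 nm.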

[2] = Inhibitory activity measured against beta-galactosidase of rat intestinal lactase by colorimetric assay using the D-glucose oxidase-peroxidase method
How it was run: (§1)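 Enzyme source was brush border membranes from the intestine of male Wistar rats. Each activity was run with the appropriate disaccharide as substrate at that enzyme's optimum pH. Released D-glucose was quantified colorimetrically by the glucose oxidase–peroxidase method.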

Bos taurus = species: Bos taurus; conditions: 1000 uM
Rattus norvegicus = species: Rattus norvegicus; conditions: 1000 uM
[3] = target: Alpha-galactosidase (Coffea arabica) (UniProt Q42656); conditions: 1000 uM
Alpha-galactosidase (Coffea arabica), sequence (Q42656 whole entry, looked up): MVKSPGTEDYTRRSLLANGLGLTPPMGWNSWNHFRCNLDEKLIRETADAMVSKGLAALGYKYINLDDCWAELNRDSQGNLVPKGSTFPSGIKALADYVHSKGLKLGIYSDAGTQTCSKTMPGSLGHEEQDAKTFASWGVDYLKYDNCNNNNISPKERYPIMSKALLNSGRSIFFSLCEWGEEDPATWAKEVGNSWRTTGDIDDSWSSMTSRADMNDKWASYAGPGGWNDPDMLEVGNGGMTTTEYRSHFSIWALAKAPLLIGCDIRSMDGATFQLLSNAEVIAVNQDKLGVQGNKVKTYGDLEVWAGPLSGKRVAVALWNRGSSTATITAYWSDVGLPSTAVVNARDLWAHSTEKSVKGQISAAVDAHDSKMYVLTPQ

[4] = target: T1, Tissue alpha-L-fucosidase (Rattus norvegicus) (UniProt P17164); conditions: 1000 uM
T1 sequence (whole entry): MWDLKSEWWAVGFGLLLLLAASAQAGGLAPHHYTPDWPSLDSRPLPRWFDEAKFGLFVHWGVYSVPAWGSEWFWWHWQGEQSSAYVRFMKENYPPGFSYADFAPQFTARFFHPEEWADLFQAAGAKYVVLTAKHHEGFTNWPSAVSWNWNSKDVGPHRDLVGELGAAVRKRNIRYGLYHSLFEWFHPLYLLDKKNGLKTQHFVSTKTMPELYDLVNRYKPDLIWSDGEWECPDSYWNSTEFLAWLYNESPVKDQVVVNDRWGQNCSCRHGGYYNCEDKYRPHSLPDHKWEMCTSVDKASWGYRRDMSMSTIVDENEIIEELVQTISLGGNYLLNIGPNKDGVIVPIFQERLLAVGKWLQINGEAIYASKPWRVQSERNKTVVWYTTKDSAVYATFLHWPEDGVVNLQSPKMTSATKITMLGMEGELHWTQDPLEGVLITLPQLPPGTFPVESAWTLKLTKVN

[5] = Inhibitory activity measured against beta-galactosidase of rat intestinal lactase by colorimetric assay using the D-glucose oxidase-peroxidase method.; how it was run: as §1

IC50 [1] [µM]	IC50 [2] [µM]	inhibition (Bos taurus) [%]	inhibition (Rattus norvegicus) [%]	inhibition [3] [%]	inhibition [4] [%]	IC50 [5] [µM]	SMILES
86	130	–	–	–	–	–	OCC1NC(CO)[C@@H](O)C(O)C1O (stereo partly drawn)
–	–	< 50	< 50	< 50	< 50	–	OC[C@H]1N[C@H](CO)[C@@H](O)[C@H](O)[C@H]1O
–	–	< 50	< 50	< 50	–	–	OC[C@@H]1N[C@H](CO)[C@@H](O)[C@H](O)[C@@H]1O
–	–	< 50	< 50	< 50	< 50	–	OC[C@@H]1N[C@H](CO)[C@@H](O)[C@H](O)[C@H]1O
–	–	< 50	< 50	< 50	–	–	OC[C@H]1N[C@H](CO)[C@@H](O)C(O)[C@@H]1O (stereo partly drawn)
–	–	–	–	–	< 50	290	OC[C@H]1N[C@H](CO)[C@H](O)C(O)[C@H]1O (stereo partly drawn)
